According to ChEMBL document CHEMBL1155063 (Bioorg Med Chem, 2008):

Columns and labels:
[1] = Cytotoxicity against human H1299 cells at 100 uM after 48 hrs by MTT assay realtive to control; assay type: functional; details: NCI-H1299, 48 h
Outline: (§1)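 H1299 non-small-cell lung cells were kept in RPMI 1640 with 10% FBS and penicillin/streptomycin at 37 °C under 5% CO2. About 2 × 10^3 cells per well were pre-incubated for 24 h. Compound was added from freshly made DMSO solution diluted in complete medium and left for 48 h. MTT was then added for 4 h at 37 °C, followed by 20% SDS/50% DMF lysis buffer for 16 h at 37 °C, and absorbance read at 550 nm.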

[2] = Cytotoxicity against human TERT immortalized BJ1 cells at 1 uM after 48 hrs by MTT assay relative to control; assay type: cell-based, BJ
Outline: (§2)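 hTERT-immortalized BJ1 fibroblasts were grown in DMEM with 10% FCS, 1 mM pyruvate and 4 mM […]. Cells (about 2 × 10^3 per well) were seeded and held 24 h at 37 °C. Compounds were freshly dissolved in DMSO, diluted into medium and left on the cells 48 h. MTT was added for 4 h, then SDS/DMF lysis buffer for 16 h. Absorbance was read at 550 nm and expressed relative to untreated cells (100%).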

[3] = Cell viability of human H1299 cells at 1 uM after 48 hrs by MTT assay relative to control; details: NCI-H1299, 48 h
[4] = Cytotoxicity against human H1299 cells at 10 uM after 48 hrs by MTT assay realtive to control; assay type: functional; details: NCI-H1299, 48 h; outline: as §1
[5] = molecular target: T1, Telomerase reverse transcriptase (Homo sapiens, UniProt O14746); assay: Effect on human TERT expressed in H1299 cells at 100 uM after 24 hrs by SEAP assay relative to control
T1 sequence (O14746 whole entry): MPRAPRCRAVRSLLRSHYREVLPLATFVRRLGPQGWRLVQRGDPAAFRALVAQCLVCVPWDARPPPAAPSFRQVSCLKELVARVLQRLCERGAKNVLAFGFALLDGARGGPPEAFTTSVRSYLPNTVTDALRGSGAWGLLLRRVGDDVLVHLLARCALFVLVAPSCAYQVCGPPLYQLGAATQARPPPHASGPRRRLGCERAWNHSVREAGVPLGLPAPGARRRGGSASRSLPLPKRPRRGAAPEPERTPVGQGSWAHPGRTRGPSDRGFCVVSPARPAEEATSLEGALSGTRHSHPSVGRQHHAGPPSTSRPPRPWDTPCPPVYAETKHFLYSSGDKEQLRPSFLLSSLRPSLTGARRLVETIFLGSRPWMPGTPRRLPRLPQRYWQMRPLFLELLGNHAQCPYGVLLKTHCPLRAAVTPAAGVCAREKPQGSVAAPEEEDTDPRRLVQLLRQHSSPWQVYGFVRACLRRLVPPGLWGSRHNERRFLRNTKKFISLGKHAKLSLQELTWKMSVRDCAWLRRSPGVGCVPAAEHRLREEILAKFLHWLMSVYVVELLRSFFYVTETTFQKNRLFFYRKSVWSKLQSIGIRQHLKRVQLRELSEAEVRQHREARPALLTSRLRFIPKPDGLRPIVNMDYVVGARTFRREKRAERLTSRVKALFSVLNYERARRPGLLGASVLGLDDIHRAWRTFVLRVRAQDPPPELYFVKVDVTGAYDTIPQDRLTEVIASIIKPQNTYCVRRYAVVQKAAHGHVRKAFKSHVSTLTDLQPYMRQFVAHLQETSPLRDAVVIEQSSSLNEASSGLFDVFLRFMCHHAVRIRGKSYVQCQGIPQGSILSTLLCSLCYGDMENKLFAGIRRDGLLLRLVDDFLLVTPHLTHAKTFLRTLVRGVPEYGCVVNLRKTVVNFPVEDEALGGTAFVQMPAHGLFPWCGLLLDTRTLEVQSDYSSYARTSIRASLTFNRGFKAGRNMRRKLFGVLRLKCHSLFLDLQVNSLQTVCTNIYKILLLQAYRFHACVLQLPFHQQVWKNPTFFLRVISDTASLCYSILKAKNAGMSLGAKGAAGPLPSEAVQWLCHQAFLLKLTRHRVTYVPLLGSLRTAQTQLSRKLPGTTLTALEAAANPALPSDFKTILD

[6] = Cytotoxicity against human TERT immortalized BJ1 cells at 10 uM after 48 hrs by MTT assay relative to control; assay type: cell-based, BJ; outline: as §2
[7] = Cytotoxicity against human TERT immortalized BJ1 cells at 100 uM after 48 hrs by MTT assay relative to control; assay type: cell-based, BJ; outline: as §2
[8] = molecular target: T1, Telomerase reverse transcriptase; assay: Effect on human TERT expressed in BJ1 cells at 1 uM after 24 hrs by SEAP assay realtive to control; details: BJ
[9] = molecular target: T1, Telomerase reverse transcriptase; assay: Effect on human TERT expressed in H1299 cells at 1 uM after 24 hrs by SEAP assay relative to control
[10] = molecular target: T1, Telomerase reverse transcriptase; assay: Effect on human TERT expressed in BJ1 cells at 10 uM after 24 hrs by SEAP assay relative to control; details: BJ
[11] = molecular target: T1, Telomerase reverse transcriptase; assay: Effect on human TERT expressed in H1299 cells at 10 uM after 24 hrs by SEAP assay relative to control
[12] = molecular target: T1, Telomerase reverse transcriptase; assay: Effect on human TERT expressed in BJ1 cells at 100 uM after 24 hrs by SEAP assay relative to control; details: BJ

| Compound | viability at 100 µM [1] | viability at 48 h, 1 µM [2] | cell viability at 1 µM [3] | viability at 10 µM [4] | residual activity [5] | viability at 48 h, 10 µM [6] | viability at 48 h, 100 µM [7] | residual activity [8] | residual activity [9] | residual activity [10] | residual activity [11] | residual activity [12] |
| --- | --- | --- | --- | --- | --- | --- | --- | --- | --- | --- | --- | --- |
| CCNCC(=O)Nc1ccc2c(c1)C(=O)c1cc(NC(=O)CNCC)ccc1C2=O | 3% | 72% | 52% | 24% | 34% | 56% | 37% | 90% | 60% | 41% | 35% | 17% |
| O=C1c2ccc(NC(=O)C3CCCCC3)cc2C(=O)c2cc(NC(=O)C3CCCCC3)ccc21 | 52% | 87% | 90% | 63% | 80% | 76% | 64% | 14% | 96% | 14% | 93% | 22% |
| O=C(CCl)Nc1ccc2c(c1)C(=O)c1cc(NC(=O)CCl)ccc1C2=O | 1% | 105% | 58% | 5% | 36% | 89% | 88% |  | 72% | 69% | 40% | 135% |
| CCCC(=O)Nc1ccc2c(c1)C(=O)c1cc(NC(=O)CCC)ccc1C2=O | 40% | 84% | 93% | 59% | 83% | 51% | 50% |  | 90% |  | 83% |  |
| O=C(CCCl)Nc1ccc2c(c1)C(=O)c1cc(NC(=O)CCCl)ccc1C2=O | 29% | 77% | 77% | 44% | 87% | 65% | 39% |  | 94% |  | 94% |  |
| CN1CCN(CC(=O)Nc2ccc3c(c2)C(=O)c2cc(NC(=O)CN4CCN(C)CC4)ccc2C3=O)CC1 | 37% | 86% | 90% | 71% | 23% | 69% | 47% | 61% | 76% | 68% | 50% | 97% |
| CN1CCN(CCC(=O)Nc2ccc3c(c2)C(=O)c2cc(NC(=O)CCN4CCN(C)CC4)ccc2C3=O)CC1 | 39% | 95% | 95% | 80% | 21% | 80% | 61% |  | 75% | 138% | 52% |  |
| O=C(CCCCl)Nc1ccc2c(c1)C(=O)c1cc(NC(=O)CCCCl)ccc1C2=O | 22% | 72% | 84% | 40% | 78% | 62% | 58% | 13% | 88% | 42% | 86% | 75% |
| O=C(CN1CCCC1)Nc1ccc2c(c1)C(=O)c1cc(NC(=O)CN3CCCC3)ccc1C2=O | 23% | 99% | 99% | 52% | 30% | 60% | 39% |  | 88% |  | 48% |  |
| CCN(CC)CC(=O)Nc1ccc2c(c1)C(=O)c1cc(NC(=O)CN(CC)CC)ccc1C2=O | 25% | 116% | 101% | 47% | 37% | 67% | 50% | 26% | 90% | 131% | 61% | 116% |
| O=C(CN1CCCCC1)Nc1ccc2c(c1)C(=O)c1cc(NC(=O)CN3CCCCC3)ccc1C2=O | 35% | 89% | 50% | 37% | 63% | 78% | 22% | 118% | 74% | 121% | 69% | 103% |
| O=C1c2ccc([N+](=O)[O-])cc2C(=O)c2cc([N+](=O)[O-])ccc21 | 69% | 91% | 97% | 95% | 62% | 91% | 86% | 55% | 87% | 60% | 85% | 65% |
| O=C(Nc1ccc2c(c1)C(=O)c1cc(NC(=O)c3ccccc3)ccc1C2=O)c1ccccc1 | 41% | 92% | 71% | 47% | 85% | 85% | 97% |  | 104% | 72% | 92% | 36% |
| CCC(=O)Nc1ccc2c(c1)C(=O)c1cc(NC(=O)CC)ccc1C2=O | 35% | 77% | 70% | 38% | 85% | 57% | 48% | 78% | 90% | 64% | 95% | 51% |
| CC(C)NCC(=O)Nc1ccc2c(c1)C(=O)c1cc(NC(=O)CNC(C)C)ccc1C2=O | 6% | 89% | 78% | 26% | 21% | 41% | 39% | 79% | 73% | 55% | 28% | 45% |
| O=C1c2ccc(NC(=O)C3CCCC3)cc2C(=O)c2cc(NC(=O)C3CCCC3)ccc21 | 42% | 77% | 91% | 77% | 85% | 68% | 58% | 137% | 83% | 130% | 87% | 108% |
| CCCNCC(=O)Nc1ccc2c(c1)C(=O)c1cc(NC(=O)CNCCC)ccc1C2=O | 14% | 96% | 89% | 54% | 24% | 44% | 42% |  | 73% |  | 44% |  |
| Nc1ccc2c(c1)C(=O)c1cc(N)ccc1C2=O | 65% | 95% | 90% | 80% | 63% | 83% | 80% |  | 87% |  | 75% |  |
| O=C(CN1CCNCC1)Nc1ccc2c(c1)C(=O)c1cc(NC(=O)CN3CCNCC3)ccc1C2=O | 88% | 88% | 88% | 85% | 60% | 85% | 76% |  | 89% |  | 72% |  |
